Data from ChEMBL document CHEMBL4706595, “1,3-Oxazine-2-one derived dual-targeted molecules against replicating and non-replicating forms of Mycobacterium tuberculosis” (Eur J Med Chem, 2020).
Values after ≈ are worked out from the molar mass of the structure shown. Active and inactive are the calls of the source. The rule behind the calls is not given here.

Legend:
[1] = test system: Mycobacterium tuberculosis; assay: Inhibition of mycolic acid biosynthesis in Mycobacterium tuberculosis H37Ra assessed as reduction in alfa-mycolate production at 5XMIC incubated for 7 days by TLC analysis; assay type: functional; conditions: time 7 day
[2] = test system: Mycolicibacterium smegmatis; assay: Antimycobacterial activity against Mycobacterium smegmatis mc2155 assessed as inhibition of bacterial growth incubated for 48 hrs by broth microdilution method; assay type: functional; conditions: MC2 155
[3] = test system: Mycobacterium tuberculosis; assay: Antimycobacterial activity against replicating Mycobacterium tuberculosis H37Rv assessed as inhibition of bacterial growth incubated for 7 days by MABA assay; assay type: functional; conditions: time 7 day
[4] = test system: Mycobacterium tuberculosis; assay: Inhibition of mycolic acid biosynthesis in Mycobacterium tuberculosis H37Ra assessed as reduction in methoxy-mycolate production at 5XMIC incubated for 7 days by TLC analysis; assay type: functional; conditions: time 7 day
[5] = Inhibition of Mycobacterium smegmatis mc2155 menG assessed as inhibition of 2-methyl-3-(3,7,11-trimethyldodeca-2,6,10-trienyl)naphthalene-1,4-dione formation using 2-(3,7,11-trimethyldodeca-2,6,10-trienyl)naphthalene-1,4-dione as substrate incubated for 3 hrs in presence of SAM by HPLC analysis; design: species or system Mycolicibacterium smegmatis MC2 155
[6] = test system: Mycobacterium tuberculosis; assay: Antimycobacterial activity against non-replicating Mycobacterium tuberculosis H37Rv expressing pFCA-LuxAB assessed as bacterial growth inhibition incubated for 10 days under anerobic condition by low oxygen recovery assay; assay type: functional; conditions: 240 h, time 10 day
[7] = test system: Mycobacterium tuberculosis; assay: Inhibition of mycolic acid biosynthesis in Mycobacterium tuberculosis H37Ra assessed as reduction in keto-mycolate production at 5XMIC incubated for 7 days by TLC analysis; assay type: functional; conditions: time 7 day
[8] = Inhibition of Mycobacterium tuberculosis H37Ra menG assessed as inhibition of 2-methyl-3-(3,7,11-trimethyldodeca-2,6,10-trienyl)naphthalene-1,4-dione formation using 2-(3,7,11-trimethyldodeca-2,6,10-trienyl)naphthalene-1,4-dione as substrate incubated for 3 hrs in presence of SAM by HPLC analysis
[9] = test system: Mycobacterium tuberculosis; assay: Antimycobacterial activity against dormant Mycobacterium tuberculosis H37Ra assessed as inhibition of bacterial growth at 30 ug/ml incubated for 10 days in presence of Vit-K2 measured following 27 days of culturing on agar plate […] relative to control; assay type: functional; conditions: dose 30 µg/ml; time 37 day
In short: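 Dormant H37Ra: 2×10⁶ bacteria/ml in sealed vials, 37 °C, 25 rpm. Cultures with compound (3 or 30 µg/ml) plus 1 mM Vit-K2 grown 10 days, then CFU counted on 7H10 agar after 27 days; comparison with 1 mM Vit-K2 set.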

[10] = Cytotoxicity against human PBMC assessed as reduction in cell growth after 72 hrs by MTT assay; assay type: tissue-based
[11] = test system: Mycobacterium tuberculosis; assay: Antimycobacterial activity against replicating Mycobacterium tuberculosis H37Ra assessed as inhibition of bacterial growth incubated for 7 days by MABA assay; assay type: functional; conditions: time 7 day
[12] = test system: Mycobacterium tuberculosis; assay: Antimycobacterial activity against Mycobacterium tuberculosis H37Rv ATCC 27294 assessed as inhibition of bacterial growth by agar plate dilution method; assay type: functional
In short: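 MIC determined by agar plate dilution method; isoniazid and rifampin run as references.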

[13] = test system: Mycobacterium tuberculosis; assay: Inhibition of respiratory system in dormant Mycobacterium tuberculosis H37Ra assessed as reduction in ATP production at 20 to 80 ug/ml measured on day 3 to 9 following drug addition by microplate reader analysis; assay type: functional; conditions: dose 20-80 µg/ml, time 3-9 day

| Compound | inhibition (INH) [1] [%] | MIC [2] [mg/L] | MIC [3] [mg/L] | inhibition (INH) [4] [%] | IC50 [5] [mg/L] | MIC [6] [mg/L] | inhibition (INH) [7] [%] | IC50 [8] [mg/L] | fold change (FC) [9] | IC50 [10] [mg/L] | MIC [11] [mg/L] | MIC [12] [mg/L] | inhibition [13] |
| --- | --- | --- | --- | --- | --- | --- | --- | --- | --- | --- | --- | --- | --- |
| CC(C)=CCC/C(C)=C/COc1ccc(C(=O)OCCCOc2cccc(Nc3nc4ccccc4c(=O)o3)c2)cc1 | 100 | 6.3 (≈ 11.1 µM) | 3.48 (≈ 6.12 µM) | 100 | 11.76 | 2.94 (≈ 5.17 µM) | 100 | 9.11 | 2.9 | 134 (≈ 236 µM) | 3.93 (≈ 6.91 µM) | 3.5 (≈ 6.15 µM) | – |
| CCCCCCCCC(=O)Oc1cccc(Nc2nc3ccccc3c(=O)o2)c1 | – | > 100 | > 100 | – | – | > 100 | – | – | – | 171 (≈ 434 µM) | > 100 | – | – |
| CCCCCCCCCCCCCCCCCCOc1ccc(C(=O)OCCCOc2cccc(Nc3nc4ccccc4c(=O)o3)c2)cc1 | – | 12.5 (≈ 18.3 µM) | 56.1 (≈ 81.9 µM) | – | – | 38.2 (≈ 55.7 µM) | – | – | – | 158 (≈ 231 µM) | 60.4 (≈ 88.2 µM) | – | – |
| CC(=O)Oc1cccc(Nc2nc3ccccc3c(=O)o2)c1 | – | 100 (≈ 338 µM) | > 100 | – | – | 80.3 (≈ 271 µM) | – | – | – | 131 (≈ 444 µM) | > 100 | – | – |
| CCCCCCCC/C=C/CCCCCCCC(=O)Oc1cccc(Nc2nc3ccccc3c(=O)o2)c1 | – | 50 (≈ 96.4 µM) | 47.4 (≈ 91.3 µM) | – | – | 68.9 (≈ 133 µM) | – | – | – | 179 (≈ 344 µM) | 51.4 (≈ 99.2 µM) | – | – |
| CCCCCOc1ccc(C(=O)OCCCOc2cccc(Nc3nc4ccccc4c(=O)o3)c2)cc1 | 100 | 25 (≈ 49.7 µM) | 7.01 (≈ 13.9 µM) | 48 | 27.19 | 9.02 (≈ 17.9 µM) | 37 | 20.88 | – | 142 (≈ 282 µM) | 8.16 (≈ 16.2 µM) | – | – |
| CCCCOc1ccc(C(=O)OCCCOc2cccc(Nc3nc4ccccc4c(=O)o3)c2)cc1 | 100 | 25 (≈ 51.2 µM) | 7.28 (≈ 14.9 µM) | 36 | 29.71 | 9.41 (≈ 19.3 µM) | 31 | 20.06 | – | 117 (≈ 239 µM) | 6.32 (≈ 12.9 µM) | – | – |
| CCCCCCCCCC(=O)Oc1cccc(Nc2nc3ccccc3c(=O)o2)c1 | – | 25 (≈ 61.2 µM) | 33 (≈ 80.7 µM) | – | – | 53.3 (≈ 130 µM) | – | – | – | 195 (≈ 476 µM) | 29.6 (≈ 72.4 µM) | – | – |
| O=c1oc(Nc2cccc(O)c2)nc2ccccc12 | – | 25 (≈ 98.3 µM) | 75.2 (≈ 296 µM) | – | – | 40.1 (≈ 158 µM) | – | – | – | 173 (≈ 682 µM) | 66.2 (≈ 260 µM) | – | – |
| CC(C)=CCOc1ccc(C(=O)OCCCOc2cccc(Nc3nc4ccccc4c(=O)o3)c2)cc1 | – | 12.5 (≈ 25 µM) | > 100 | – | – | > 100 | – | – | – | 190 (≈ 380 µM) | > 100 | – | – |
| CCCCCCCCCCCCCCCC(=O)Oc1cccc(Nc2nc3ccccc3c(=O)o2)c1 | – | 100 (≈ 203 µM) | > 100 | – | – | > 100 | – | – | – | 182 (≈ 369 µM) | > 100 | – | – |
| CC(C)=CCOc1cccc(NC(=O)Nc2ccccc2C)c1 | – | – | 5.2 (≈ 16.8 µM) | – | – | – | – | – | – | – | – | – | – |
| CCOc1ccc(C(=O)OCCCOc2cccc(Nc3nc4ccccc4c(=O)o3)c2)cc1 | – | > 100 | > 100 | – | – | > 100 | – | – | – | 102 (≈ 223 µM) | > 100 | – | – |
| CO[C@H]1/C=C/O[C@@]2(C)Oc3c(C)c(O)c4c(O)c(c(/C=N/N5CCN(C)CC5)c(O)c4c3C2=O)NC(=O)/C(C)=C\C=C\[C@H](C)[C@H](O)[C@@H](C)[C@@H](O)[C@@H](C)[C@H](OC(C)=O)[C@@H]1C [RIFAMPIN] | – | 1.5 (≈ 1.82 µM) | 0.01 (≈ 0.0122 µM) | – | – | 0.04 (≈ 0.0486 µM) | – | – | – | 62.9 (≈ 76.5 µM) | 0.02 (≈ 0.0243 µM) | 0.01 (≈ 0.0122 µM) | – |
| CC(C)=CCC/C(C)=C/CC/C(C)=C/COc1ccc(C(=O)OCCCOc2cccc(Nc3nc4ccccc4c(=O)o3)c2)cc1 | 100 | 3.2 (≈ 5.03 µM) | 2.97 (≈ 4.66 µM) | 100 | 10.88 | 2.15 (≈ 3.38 µM) | 100 | 6.25 | 4.1 | 169 (≈ 266 µM) | 2.71 (≈ 4.26 µM) | 2.9 (≈ 4.55 µM) | Active |
